Data on seven molecules can be found in ChEMBL document CHEMBL1129660, “Studies on 6-aminoquinolones: synthesis and antibacterial evaluation of 6-amino-8-methylquinolones” (J Med Chem, 1996).

Values after ≈ are worked out from the molar mass of the structure shown.

Common to all, as to type: functional
Assay [1] relates to Proteus vulgaris. In words: Antibacterial activity tested against Proteus vulgaris CNUR 5. An outline of the steps:
(§1)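 MICs (µg/mL) determined by conventional agar dilution against a panel of eight Gram-negative and five Gram-positive reference strains.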

The test system of assay [2] is Escherichia coli. As to the kind of experiment: Antibacterial activity tested against Escherichia coli ISF 432. In outline: as §1
Assay [3] is described as follows: Geometric mean of antibacterial activity (Gram -ve bacteria) of the compound. In outline:
(§2)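 Geometric means calculated from agar-dilution MICs (µg/mL), taken separately across the five Gram-positive and the eight Gram-negative panel strains.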

Assay [4] has as its system Providencia stuartii. In words: Antibacterial activity tested against Providencia stuartii CNUR 5. An outline of the steps:
as §1

Assay [5] relates to Staphylococcus aureus. In words: Antibacterial activity against Staphylococcus aureus MPR 5. In outline:
as §1

The test system of assay [6] is Staphylococcus epidermidis. As to the kind of experiment: Antibacterial activity tested against Staphylococcus epidermidis CPHL A2. In outline:
as §1

Assay [7] has as its system Staphylococcus aureus. As to the kind of experiment: Antibacterial activity against Staphylococcus aureus ATCC 6538. An outline of the steps: as §1
Assay [8] concerns Pseudomonas aeruginosa. In words: Antibacterial activity tested against P. ae (Pseudomonas aeruginosa) ATCC 9027. In outline: as §1
The test system of assay [9] is Staphylococcus epidermidis. In words: Antibacterial activity tested against Staphylococcus epidermidis HCF Berset C. In outline:
as §1

The subject of assay [10] is Klebsiella pneumoniae. As to the kind of experiment: Antibacterial activity tested against Klebsiella pneumoniae (Klebsiella pneumoniae) ATCC 10031. In outline: as §1
In assay [11] the test system is Escherichia coli. As to the kind of experiment: Antibacterial activity tested against Escherichia coli ATCC 8739. In outline:
as §1

The subject of assay [12] is Enterobacter cloacae. In words: Antibacterial activity tested against Enterobacter cloacae OMNFI 174.
Assay [13] deals with Bacteria. As to the kind of experiment: Geometric mean of antibacterial activity (Gram +ve bacteria) of the compound. In outline:
as §2

Assay [14] has as its system Shigella. As to the kind of experiment: Antibacterial activity tested against Shigella enteritidis. In outline:
as §1

The subject of assay [15] is Enterococcus faecalis. In words: Antibacterial activity tested against Streptococcus faecalis LEP Br. In outline:
as §1

For `COc1ccc(-n2cc(C(=O)O)c(=O)c3cc(N)c(N4CCN(C)CC4)c(C)c32)cc1`, the MIC in [1] is 128 mg/L (≈ 303 µM); in [2], 16 mg/L (≈ 37.9 µM); in assay [4] it was 128 mg/L (≈ 303 µM); in assay [5], 64 mg/L (≈ 151 µM); in assay [6] it was 128 mg/L (≈ 303 µM); in [7] it was 64 mg/L (≈ 151 µM). Moreover, the MIC is > 128 mg/L in [8]; 64 mg/L (≈ 151 µM) in assay [9]; 16 mg/L (≈ 37.9 µM) in assay [10]; > 128 mg/L in assay [11]; > 128 mg/L in assay [12]; > 128 mg/L in assay [14]. Moreover, the lowest concentration to inhibit growth in [15] (MIC) was 128 mg/L (≈ 303 µM). For the same molecule, the Geometric mean in assay [3] is given as 76.109; in assay [13] it was 84.45.
`Cc1c(N2CCC3CCCCC3C2)c(N)cc2c(=O)c(C(=O)O)cn(C3CC3)c12` (stereo not given): the MIC came out at 64 mg/L (≈ 162 µM) in assay [1]; 4 mg/L (≈ 10.1 µM) in assay [2]; 1 mg/L (≈ 2.53 µM) in assay [4]; 0.06 mg/L (≈ 0.152 µM) in [5]; 0.25 mg/L (≈ 0.632 µM) in assay [6]; 0.06 mg/L (≈ 0.152 µM) in assay [7]. The MIC in assay [8] was determined as 64 mg/L (≈ 162 µM); in assay [9], 0.125 mg/L (≈ 0.316 µM); in assay [10], 0.125 mg/L (≈ 0.316 µM); in assay [11], 4 mg/L (≈ 10.1 µM); in assay [12], 4 mg/L (≈ 10.1 µM); in assay [14], 2 mg/L (≈ 5.06 µM). Moreover, the MIC in assay [15] came out at 2 mg/L (≈ 5.06 µM). In addition, the Geometric mean in assay [3] came out at 4; in assay [13], 0.186.
Regarding `Cc1c(N2CCCC(C)(C)C2)c(N)cc2c(=O)c(C(=O)O)cn(C3CC3)c12`, the MIC was > 128 mg/L in assay [1]; 0.5 mg/L (≈ 1.35 µM) in assay [2]; 8 mg/L (≈ 21.7 µM) in [4]; 0.5 mg/L (≈ 1.35 µM) in assay [5]; 1 mg/L (≈ 2.71 µM) in assay [6]; 0.5 mg/L (≈ 1.35 µM) in assay [7]. The MIC in assay [8] was determined as 64 mg/L (≈ 173 µM); in assay [9], 1 mg/L (≈ 2.71 µM); in [10], 0.5 mg/L (≈ 1.35 µM); in [11] it was 0.5 mg/L (≈ 1.35 µM); in assay [12], 16 mg/L (≈ 43.3 µM); in [14], 16 mg/L (≈ 43.3 µM). The same molecule came in with an MIC in assay [15] of 16 mg/L (≈ 43.3 µM). Besides, the values for the Geometric mean in assay [3] and in assay [13] were 6.17 and 1.132, respectively.
In the case of `Cc1c(N2CCCC(CO)C2)c(N)cc2c(=O)c(C(=O)O)cn(C3CC3)c12` (stereo not given), the MIC in assay [1] amounted to 64 mg/L (≈ 172 µM); in assay [2], 0.016 mg/L (≈ 0.0431 µM); in assay [4] it was 4 mg/L (≈ 10.8 µM); in assay [5], 0.125 mg/L (≈ 0.337 µM); in [6], 0.25 mg/L (≈ 0.673 µM); in [7], 0.125 mg/L (≈ 0.337 µM). Further, the MIC worked out at 2 mg/L (≈ 5.38 µM) in assay [8]; 0.25 mg/L (≈ 0.673 µM) in assay [9]; 0.016 mg/L (≈ 0.0431 µM) in assay [10]; 0.016 mg/L (≈ 0.0431 µM) in assay [11]; 2 mg/L (≈ 5.38 µM) in assay [12]; 1 mg/L (≈ 2.69 µM) in assay [14]. The MIC in [15] came to 2 mg/L (≈ 5.38 µM). Also, the Geometric mean in assay [3] is reported as 0.504; in [13] it was 0.287.
As for `Cc1c(N2CCCC(C)C2)c(N)cc2c(=O)c(C(=O)O)cn(C3CC3)c12` (stereo not given), the MIC in assay [1] is 32 mg/L (≈ 90 µM); in assay [2] it was 0.03 mg/L (≈ 0.0844 µM); in assay [4] it was 0.25 mg/L (≈ 0.703 µM); in [5], 0.06 mg/L (≈ 0.169 µM); in [6], 0.125 mg/L (≈ 0.352 µM); in [7], 0.03 mg/L (≈ 0.0844 µM). Further, the MIC in assay [8] was found to be 4 mg/L (≈ 11.3 µM); in assay [9], 0.25 mg/L (≈ 0.703 µM); in assay [10], 0.03 mg/L (≈ 0.0844 µM); in assay [11], 0.03 mg/L (≈ 0.0844 µM); in assay [12], 1 mg/L (≈ 2.81 µM); in assay [14], 1 mg/L (≈ 2.81 µM). In assay [15], this molecule displayed an MIC of 2 mg/L (≈ 5.63 µM). Further, the values for the Geometric mean in [3] and in [13] were 0.414 and 0.162, respectively.
As to `Nc1cc2c(=O)c(C(=O)O)cn(C3CC3)c2cc1N1CCc2ccccc2C1`, the MIC was 128 mg/L (≈ 341 µM) in [1]; 32 mg/L (≈ 85.2 µM) in assay [2]; 128 mg/L (≈ 341 µM) in [4]; 4 mg/L (≈ 10.7 µM) in assay [5]; 16 mg/L (≈ 42.6 µM) in assay [6]; 128 mg/L (≈ 341 µM) in assay [7]. Further, the MIC in assay [8] came out at 128 mg/L (≈ 341 µM); in [9] it was 16 mg/L (≈ 42.6 µM); in [10], 128 mg/L (≈ 341 µM); in [11] it was 128 mg/L (≈ 341 µM); in [12] it was 128 mg/L (≈ 341 µM); in [14], 128 mg/L (≈ 341 µM). The molecule further gave an MIC in [15] of 128 mg/L (≈ 341 µM). Moreover, the figures for the Geometric mean in assay [3] and in [13] were 107.635 and 27.857, respectively.
`Cc1c(N2CCc3ccccc3C2)c([N+](=O)[O-])cc2c(=O)c(C(=O)O)cn(C3CC3)c12`: the minimum inhibitory concentration (MIC) in [1] is 64 mg/L (≈ 153 µM); in assay [2], 4 mg/L (≈ 9.54 µM); in [4], 64 mg/L (≈ 153 µM); in assay [5], 0.25 mg/L (≈ 0.596 µM); in [6], 4 mg/L (≈ 9.54 µM); in assay [7] it was 64 mg/L (≈ 153 µM). In addition, the MIC in assay [8] was found to be 64 mg/L (≈ 153 µM); in assay [9], 2 mg/L (≈ 4.77 µM); in assay [10], 64 mg/L (≈ 153 µM); in [11] it was 64 mg/L (≈ 153 µM); in assay [12], 64 mg/L (≈ 153 µM); in [14], 64 mg/L (≈ 153 µM). In addition, the MIC in [15] was 4 mg/L (≈ 9.54 µM). The Geometric mean is given as 45.25 in assay [3] and 3.482 in [13].

As usually defined, the MIC is the lowest concentration found to suppress growth. Read a low MIC as inhibition by little substance.
